Most compounds without a hit are left out; they make up all but 2.2% or so of the library.
FN deposit inh: fibronectin deposition inhibition; AH1F fibroblasts, Alexa488-fibronectin deposition fluorescence, overnight; inhibition, % at 12.6 µM; actives 0.086% (n = 350,000); AID 743247;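 active means mean inhibition across replicates of 30% or more, regardless of how many single replicates reach that level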
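Assay system: AH1F fibroblast monolayer, labelled fibronectin deposition. Amount: 10000 cells per well. Also added: labelled fibronectin 24 nM. Compound: single-point pinned compound. Incubation: cell attachment 1 h, compound and FN exposure overnight. Detection: fluorescence after three HBSS washes, excitation 485 nm, emission 525 nm. Read-out: inhibition of fibronectin deposition signal.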
SIRT5 block: inhibitors of human sirtuin-5 desuccinylase. actives 1.1% (n = 330,000). inhibition, % at 15 µM. Purified SirT5, succinyl-peptide AMC, trypsin-coupled fluorescence; in the data active means inhibition above about 15%
Target sequence (Q9NXA8 whole entry, looked up): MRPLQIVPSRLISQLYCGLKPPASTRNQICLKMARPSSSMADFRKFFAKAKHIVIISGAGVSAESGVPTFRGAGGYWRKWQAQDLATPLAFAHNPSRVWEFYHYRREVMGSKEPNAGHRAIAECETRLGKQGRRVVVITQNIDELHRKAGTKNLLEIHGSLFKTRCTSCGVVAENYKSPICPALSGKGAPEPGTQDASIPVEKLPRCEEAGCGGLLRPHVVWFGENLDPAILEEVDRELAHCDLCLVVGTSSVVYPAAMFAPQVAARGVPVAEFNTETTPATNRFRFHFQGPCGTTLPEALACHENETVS
FGF22 binding: shifts melting point of recombinant human FGF22; AID 651658; recombinant FGF22 thermal shift, SYPRO orange fluorescence; percent of sucrose octasulfate shift, DMSO zero; actives 1.5% (n = 340,000); Q9HCT0; activity (Tm shift, normalised), % at 9.99 µM;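 active means mean Tm shift, scaled 0 neutral to 100 positive control, at about 1.3% or above, every replicate too, limit read from the data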
Target sequence (Q9HCT0 whole entry, looked up): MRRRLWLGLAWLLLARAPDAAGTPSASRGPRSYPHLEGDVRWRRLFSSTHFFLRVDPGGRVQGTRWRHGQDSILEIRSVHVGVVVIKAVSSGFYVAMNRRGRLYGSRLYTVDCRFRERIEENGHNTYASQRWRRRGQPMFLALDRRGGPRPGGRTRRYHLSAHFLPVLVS
ERAP1 HTS inh: blocks human ERAP1 aminopeptidase activity; Q9NZ08; recombinant ERAP1, Leu-AMC fluorescence, 60 min; inhibition, % at 10.7 µM; actives 0.15% (n = 340,000);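 active means mean replicate inhibition of at least 30%, or all replicates individually reaching that 30% level; inactive means mean below 30% and not every replicate reaching it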
PGC1a acetyl inh: PGC1a acetylation modulation, inhibitor mode. U2OS PGC1a acetylation, AlphaScreen anti-acetyl-lysine; with virally co-expressed GCN5 acetyltransferase. inhibition, % at 15.6 µM. actives 0.17% (n = 350,000);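 active means every replicate shows inhibition of at least 40%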
Each line names hits and unclear results; the compound was inactive in the other large screens; ! = not confirmed by another sample.

O=C(N[C@H]1CC[C@H](CCn2cc(C3CC3)nn2)O[C@H]1CO)c1cccnc1	none
CO[C@@H]1CN(C)C(=O)c2cc(NS(=O)(=O)c3ccc(Cl)cc3)ccc2OC[C@@H](C)N(C)C[C@@H]1C	none (no result: FGF22 binding, ERAP1 HTS inh)
CC(C)NC(=S)N1CCCN(c2ncccc2[N+](=O)[O-])CC1	SIRT5 block 17.5
COC(=O)c1ccc(COc2ccccc2/C=C(\C#N)C(=O)Nc2c(C)cc(C)cc2C)cc1	none (no result: SIRT5 block)
COc1ccc(OC)c(N=Nc2c(O)c3ccccc3[nH]c2=O)c1	FGF22 binding 43 (no result: SIRT5 block)
CC1(C)Cc2ccccc2C(C(=O)c2ccccc2)=N1	none
c1ccc(-c2ccccc2OCc2nnc3n2CCC3)cc1	FGF22 binding 43 (no result: FN deposit inh, SIRT5 block)
O=C(Nc1ccccc1)Nc1cccc(C(F)(F)F)c1	FGF22 binding 44
O=C(CSc1cccc[n+]1[O-])CSc1cccc[n+]1[O-]	FGF22 binding 43.1
C[C@H](CO)N1C[C@H](C)[C@H](CN(C)Cc2ccccc2F)Oc2cc(C#CC3CC3)ccc2S1(=O)=O	SIRT5 block 43 (no result: ERAP1 HTS inh)
FC(F)(F)c1ccccc1Cc1c(-c2cccc(Br)c2)nc2ccc(Br)cn12	FGF22 binding 20
C[C@H](O)C#Cc1ccc([C@H]2[C@H]3CN(CC4CC4)CCCCN3[C@H]2CO)cc1	SIRT5 block 16
COc1ccc(S(=O)(=O)N(C)C[C@H]2OCCCC[C@H](C)Oc3ccc(NC(=O)Nc4cccc5ccccc45)cc3C(=O)N([C@H](C)CO)C[C@H]2C)cc1	FGF22 binding 1.7 (no result: FN deposit inh)
CCCNC(=O)c1onc(CSc2ccc(F)c(F)c2)c1C(=O)NCCC	FGF22 binding 36.4 (no result: PGC1a acetyl inh)
C[C@H]1CN([C@@H](C)CO)C(=O)c2cc(-c3cccc(C#N)c3)cnc2O[C@@H]1CN(C)C(=O)C1CCC1	none (no result: FN deposit inh)
Cc1ccc(S(=O)(=O)Nc2ccc3c(c2)C(=O)N([C@@H](C)CO)C[C@H](C)[C@H](CN(C)C(=O)Nc2ccc(F)cc2)O3)cc1	none (no result: FN deposit inh)
C[C@@H]1CN([C@@H](C)CO)C(=O)c2cc(NC(=O)CCCN(C)C)ccc2O[C@@H](C)CCCCO[C@@H]1CN(C)Cc1ccc(C(F)(F)F)cc1	PGC1a acetyl inh 110.0
COc1ccc([N+](=O)[O-])cc1NC(=O)CCN1CCN(C)CC1	none
COc1ccc(NC(=O)Nc2ccc3c(c2)[C@H]2C[C@H](CC(=O)O)O[C@H](CO)[C@H]2O3)cc1	none (no result: FN deposit inh)
C[C@@H]1CN([C@@H](C)CO)S(=O)(=O)c2ccc(Br)cc2O[C@H]1CN(C)C(=O)c1ccncc1	FGF22 binding 43!
C[C@H]1CCCCO[C@H](CN(C)Cc2ccc3c(c2)OCO3)[C@@H](C)CN([C@@H](C)CO)C(=O)c2cc(NC(=O)Nc3ccc(C(F)(F)F)cc3)ccc2O1	PGC1a acetyl inh 79
Cc1c(NC(=O)c2ccc(C(C)(C)C)cc2)cccc1[N+](=O)[O-]	none (no result: PGC1a acetyl inh)
CS(=O)(=O)Nc1ccc2c(c1)[C@H]1C[C@@H](CC(=O)N3CCc4ccccc4C3)O[C@H](CO)[C@H]1O2	none (no result: FN deposit inh)
O=C(Nc1ccc(-c2ccccc2)cc1)[C@H]1[C@H](CO)[C@H]2Cn3c(cccc3=O)[C@H]2N1CC1CCCCC1	SIRT5 block 102 (no result: FN deposit inh, ERAP1 HTS inh, PGC1a acetyl inh)
C[C@@H]1CN([C@@H](C)CO)C(=O)c2cc(Br)cnc2O[C@H]1CN(C)Cc1ccccn1	none (no result: FN deposit inh)
COc1cccc(OC)c1NC(=O)C1CCCN1C(=O)NCc1ccccc1 (stereo not given)	PGC1a acetyl inh 96.9 (no result: SIRT5 block, FGF22 binding, ERAP1 HTS inh)
C[C@@H]1CN([C@@H](C)CO)C(=O)c2cccc(N(C)C)c2O[C@@H]1CN(C)Cc1ccccc1	SIRT5 block 22.5
O=C(CSc1ccc2ccccc2n1)NCc1ccc2c(c1)OCO2	FGF22 binding 43
O=C(C[C@H]1C[C@@H]2c3cc(NC(=O)Nc4ccc(F)cc4)ccc3O[C@@H]2[C@@H](CO)O1)NC1CCCC1	none (no result: SIRT5 block, FGF22 binding, ERAP1 HTS inh, PGC1a acetyl inh)
O=C(OCc1cnc(Cl)s1)c1cccs1	PGC1a acetyl inh 94 (no result: FN deposit inh)
OC(COc1ccc2c(c1)OCO2)CN1CCN(c2ccccc2)CC1 (stereo not given)	none (no result: PGC1a acetyl inh)
C[C@@H]1CN([C@@H](C)CO)C(=O)c2cccc(NS(=O)(=O)c3ccc(Cl)cc3)c2O[C@H]1CN(C)Cc1ccc(Oc2ccccc2)cc1	none
COc1ccc(/C=C2\N=C(C(C)(C)C)OC2=O)c(OC)c1	none
C[C@@H](O)C#Cc1ccc([C@H]2[C@H](CO)N3CCCCN(CC4CC4)C[C@@H]23)cc1	SIRT5 block 21 (no result: FN deposit inh)
Cc1ccc(CN(C)C[C@@H]2OCc3cnnn3CCCC(=O)N([C@H](C)CO)C[C@@H]2C)cc1	SIRT5 block 18.2
C[C@@H]1CCCCO[C@H](CN(C)Cc2ccc(Cl)c(Cl)c2)[C@@H](C)CN([C@H](C)CO)C(=O)c2cc(NS(=O)(=O)c3cccs3)ccc2O1	FGF22 binding 1.2
COc1ccc(NC(=O)N(C)C[C@H]2Oc3ccc(N(C)C)cc3C(=O)N([C@@H](C)CO)C[C@@H]2C)cc1	none (no result: FGF22 binding)
c1ccc(COc2ncnc3c2ncn3CCCNCc2cccs2)cc1	FGF22 binding 42.9 (no result: SIRT5 block, PGC1a acetyl inh)
Cc1cc(/C=N/NC(=O)c2ccsc2)c(C)n1-c1cnccn1	FGF22 binding 44 (no result: PGC1a acetyl inh)
COc1ccc(C(C)=O)cc1CSc1nnc(Nc2ccccc2C)s1	none (no result: SIRT5 block, FGF22 binding, ERAP1 HTS inh, PGC1a acetyl inh)
C[C@@H](O)C#Cc1ccc2c(c1)O[C@@H](CN(C)C(=O)C1CC1)[C@@H](C)CN([C@@H](C)CO)S2(=O)=O	none
COc1ccccc1NC(=O)N1CCCCN2[C@H](C1)[C@@H](c1ccc(-c3cccc(F)c3)cc1)[C@@H]2CO	none (no result: FN deposit inh)
OC[C@H]1[C@H](c2ccc(-c3ccccc3)cc2)[C@@H]2CN(CCC(F)(F)F)CCCCN12	SIRT5 block 27.1
O=C(C[C@@H]1CC[C@@H](NC(=O)C2CCOCC2)[C@H](CO)O1)Nc1ccccc1	none (no result: FN deposit inh, FGF22 binding)
COc1ccc(CNC(=O)C2(C)Cc3ccccc3C(=O)O2)cc1 (stereo not given)	FGF22 binding 44 (no result: PGC1a acetyl inh)
C[C@H]1CN([C@@H](C)CO)C(=O)c2cccc(NC(=O)Nc3ccc(C(F)(F)F)cc3)c2O[C@H]1CN(C)Cc1ccc(-c2ccccc2)cc1	none (no result: FN deposit inh)
C[C@@H]1CCCCO[C@H](CN(C)Cc2ccc3c(c2)OCO3)[C@@H](C)CN([C@@H](C)CO)C(=O)c2cc(NC(=O)Nc3ccc(C(F)(F)F)cc3)ccc2O1	PGC1a acetyl inh 53 (no result: FN deposit inh)
COCC(=O)N1CC(=O)N2[C@H](CO)[C@H](c3ccc(C#CC4CCCC4)cc3)[C@@H]2C1	none (no result: FGF22 binding)
CCCCCCCCCCOC(=O)Cn1c(COc2ccccc2)[n+](C)c2ccccc21	ERAP1 HTS inh 48.8 (no result: PGC1a acetyl inh)
CCOC(=O)c1c(O)c(Cl)c(C)[nH]c1=O	FGF22 binding 43
COc1ccccc1-c1ccc2c(c1)O[C@@H](CN(C)Cc1ccc3c(c1)OCO3)[C@@H](C)CN([C@@H](C)CO)S2(=O)=O	SIRT5 block 21.2 (no result: FN deposit inh)
CCCC(=O)Nc1ccc2c(c1)C(=O)N(C)C[C@H](OC)[C@@H](C)CN(C(=O)CC)[C@H](C)CO2	none (no result: SIRT5 block, FGF22 binding, ERAP1 HTS inh)
Cc1nc(CN(C)C(=O)c2cc(COc3ccc4ncccc4c3)on2)cs1	FGF22 binding 42.9 (no result: PGC1a acetyl inh)
Cc1ccc(NC(=O)CO/N=C(\N)c2ccccc2)cc1C	FGF22 binding 43 (no result: SIRT5 block)
C[C@@H]1CN([C@H](C)CO)S(=O)(=O)c2ccc(C#CC3CCCC3)cc2O[C@H]1CN(C)C(=O)Nc1cc(F)ccc1F	SIRT5 block 15 (no result: FN deposit inh)
Cc1ccc(C(=O)C2C(c3ccc(-c4ccccc4[N+](=O)[O-])o3)NC(=O)NC2(O)C(F)(F)F)cc1 (stereo not given)	none (no result: FN deposit inh, FGF22 binding)
